Experimental findings from ChEMBL document CHEMBL1154609, “Synthesis and antibacterial activity of isothiazolyl oxazolidinones and analogous 3(2H)-isothiazolones” (Eur J Med Chem, 2010) are described below.

The structures appear in SMILES notation. In brackets after ≈: the same amount, converted by molar mass.

Test [1] has as its system Salmonella typhimurium. Put plainly: Antibacterial activity against Salmonella Typhimurium ATCC 1639 after 18 hrs by agar dilution method. It counts as functional, Salmonella enterica subsp. enterica serovar Typhimurium. Conditions: Salmonella enterica, ATCC 1639, 18 h. The essentials:
(§1)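 Agar dilution on Mueller Hinton agar; inoculum about 10^6 CFU/mL applied to plates with twofold serial dilutions of compound in distilled water, 0.01 to 100 μg/mL; 37 °C, 18 h. DMSO-supplemented medium at matching dilution run as solvent control. MIC = lowest concentration giving no visible growth on the plate.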

Test [2] concerns Staphylococcus aureus. Briefly: Antibacterial activity against Staphylococcus aureus ATCC 29737 after 18 hrs by agar dilution method. It counts as functional. Conditions: ATCC 29737, 18 h. The method, boiled down: as §1
Test [3] relates to Pseudomonas aeruginosa. Put plainly: Antibacterial activity against Pseudomonas aeruginosa ATCC 9027 after 18 hrs by agar dilution method. Conditions: ATCC 9027, 18 h. (In general: In agar dilution, organisms are placed on agar that contains the substance at set levels.)
For test [4], the system named is Escherichia coli. Put plainly: Antibacterial activity against Escherichia coli ATCC 8739 after 18 hrs by agar dilution method. It counts as functional. The settings on record: ATCC 8739, 18 h. The method, boiled down:
as §1

Test [5] concerns Staphylococcus epidermidis. Put plainly: Antibacterial activity against Staphylococcus epidermidis ATCC 12229 after 18 hrs by agar dilution method. It is filed as functional. The settings on record: ATCC 12229, 18 h. The method, boiled down:
as §1

A short description of test [6]: Cytotoxicity against mouse NIH/3T3 cells after 24 hrs by MTT assay. It is filed as cell-based. The settings on record: NIH3T3, 24 h. The essentials:
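NIH/3T3 normal mouse fibroblasts exposed to compounds for 24 h; viability read by MTT colorimetric assay.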
In general terms: Tetrazolium assays rely on reduction of a dye to a coloured formazan, in cell work by metabolically active cells.

Test [7] relates to Staphylococcus aureus. Briefly: Antibacterial activity against methicillin-resistant Staphylococcus aureus isolate 2 after 18 hrs by agar dilution method. It counts as functional. Conditions: isolate 2, 18 h. The essentials: (§2)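 Agar dilution on Mueller Hinton agar. Inoculum about 10^6 CFU/mL applied to plates holding two-fold serial dilutions of compound in distilled water, 0.01 to 100 μg/mL. Incubated 37 °C for 18 h. DMSO solvent control included. MIC taken as the lowest concentration giving no visible growth on the plate.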

Test [8] relates to Staphylococcus aureus. Put plainly: Antibacterial activity against methicillin-resistant Staphylococcus aureus isolate 1 after 18 hrs by agar dilution method. Conditions: isolate 1, 18 h. It counts as functional. The essentials:
as §2

Usually MIC stands for the least concentration at which growth counts as inhibited. Low readings indicate greater potency, high ones weaker potency. Turning to `O=c1ccsn1-c1cccc(F)c1`, the MIC in test [1] was determined as 12.5 µg/mL (≈ 64 µM); in test [2], 6 µg/mL (≈ 30.7 µM); in test [3], 12.5 µg/mL (≈ 64 µM); in test [4], 12.5 µg/mL (≈ 64 µM); in test [5] it was 3.25 µg/mL (≈ 16.6 µM).
Regarding `O=c1ccsn1-c1ccc(Cl)cc1`, the MIC in test [1] is 10 µg/mL (≈ 47.2 µM); in test [2], 3 µg/mL (≈ 14.2 µM); in test [3], 10 µg/mL (≈ 47.2 µM); in test [4], 10 µg/mL (≈ 47.2 µM); in test [5], 1.5 µg/mL (≈ 7.09 µM).
Consider `O=c1cc(Cl)sn1-c1ccc(Cl)cc1`, for which the MIC stood at 0.3 µg/mL (≈ 1.22 µM) in test [1]; 0.1 µg/mL (≈ 0.406 µM) in test [2]; 0.6 µg/mL (≈ 2.44 µM) in test [3]; 0.3 µg/mL (≈ 1.22 µM) in test [4]; 0.1 µg/mL (≈ 0.406 µM) in test [5].
Turning to `O=c1cc(Cl)sn1-c1ccc(N2CCOCC2)c(F)c1`, the MIC in test [1] was found to be 25 µg/mL (≈ 79.4 µM); in test [2] it was 10 µg/mL (≈ 31.8 µM); in test [3], 12.5 µg/mL (≈ 39.7 µM); in test [4], 25 µg/mL (≈ 79.4 µM); in test [5] it was 10 µg/mL (≈ 31.8 µM).
With `CC(=O)c1ccc(N2CC(Cn3sccc3=O)OC2=O)cc1` (stereo not drawn), the MIC was 50 µg/mL (≈ 157 µM) in test [1]; 12.5 µg/mL (≈ 39.3 µM) in test [2]; 100 µg/mL (≈ 314 µM) in test [3]; 50 µg/mL (≈ 157 µM) in test [4]; 25 µg/mL (≈ 78.5 µM) in test [5].
For `O=C1OC(Cn2sccc2=O)CN1c1cccc(Cl)c1` (stereo not drawn), the MIC in test [1], in test [2], in test [3], in test [4] and in test [5] was 12.5 µg/mL (≈ 40.2 µM) throughout.
Consider `O=c1cc(Cl)sn1-c1ccccc1`, for which the MIC was 0.3 µg/mL (≈ 1.42 µM) in test [1]; 50 µg/mL (≈ 236 µM) in test [2]; 1.25 µg/mL (≈ 5.91 µM) in test [3]; 0.6 µg/mL (≈ 2.83 µM) in test [4]; 0.3 µg/mL (≈ 1.42 µM) in test [5].
As for `O=C1OC(Cn2sccc2=O)CN1c1ccc(C(F)(F)F)cc1` (stereo not drawn), the MIC in test [1] came to 100 µg/mL (≈ 290 µM); in test [2] it was 50 µg/mL (≈ 145 µM); in test [3], 100 µg/mL (≈ 290 µM); in test [4] it was 100 µg/mL (≈ 290 µM); in test [5], 100 µg/mL (≈ 290 µM).
Broadly, the IC50 is the midpoint of a concentration-inhibition curve. Read a low IC50 as inhibition by little substance. `O=C1OC(Cn2sccc2=O)CN1Cc1ccccc1` (stereo not drawn) gave an IC50 in test [6] of 273 µg/mL (≈ 940 µM). Besides, the MIC in test [7] turned out to be 12.5 µg/mL (≈ 43.1 µM); in test [1], 12.5 µg/mL (≈ 43.1 µM); in test [8], 8 µg/mL (≈ 27.6 µM); in test [2], 0.5 µg/mL (≈ 1.72 µM); in test [3] it was 12.5 µg/mL (≈ 43.1 µM); in test [4], 12.5 µg/mL (≈ 43.1 µM). Also, the lowest concentration to inhibit growth in test [5] (MIC) was 0.5 µg/mL (≈ 1.72 µM).
For the molecule `O=c1ccsn1-c1ccc(F)cc1`, the minimum inhibitory concentration (MIC) in test [1] is 12.5 µg/mL (≈ 64 µM); in test [2], 1.5 µg/mL (≈ 7.68 µM); in test [3], 12.5 µg/mL (≈ 64 µM); in test [4], 6 µg/mL (≈ 30.7 µM); in test [5], 3 µg/mL (≈ 15.4 µM).
For `O=c1cc(Cl)sn1-c1ccc(C(F)(F)F)cc1`, the MIC in test [1] is 12.5 µg/mL (≈ 44.7 µM); in test [2], 5 µg/mL (≈ 17.9 µM); in test [3], 0.1 µg/mL (≈ 0.358 µM); in test [4] it was 25 µg/mL (≈ 89.4 µM); in test [5], 5 µg/mL (≈ 17.9 µM).
Take `O=c1ccsn1-c1ccc(N2CCOCC2)c(F)c1`: the MIC worked out at 25 µg/mL (≈ 89.2 µM) in test [1]; 12.5 µg/mL (≈ 44.6 µM) in test [2]; 25 µg/mL (≈ 89.2 µM) in test [3]; 25 µg/mL (≈ 89.2 µM) in test [4]; 10 µg/mL (≈ 35.7 µM) in test [5].
As to `Cc1ccc(-n2sccc2=O)cc1`, the MIC in test [1] was 25 µg/mL (≈ 131 µM); in test [2], 25 µg/mL (≈ 131 µM); in test [3], 25 µg/mL (≈ 131 µM); in test [4], 25 µg/mL (≈ 131 µM); in test [5], 2 µg/mL (≈ 10.5 µM).
As for `O=C1OC(Cn2sccc2=O)CN1c1cccc(F)c1` (stereo not drawn), the MIC in test [1] was found to be 100 µg/mL (≈ 340 µM); in test [2], 50 µg/mL (≈ 170 µM); in test [3] it was 100 µg/mL (≈ 340 µM); in test [4] it was 100 µg/mL (≈ 340 µM); in test [5], 100 µg/mL (≈ 340 µM).
As to `O=c1ccsn1-c1ccccc1`, the MIC was found to be 25 µg/mL (≈ 141 µM) in test [1]; 3.25 µg/mL (≈ 18.3 µM) in test [2]; 12.5 µg/mL (≈ 70.5 µM) in test [3]; 12.5 µg/mL (≈ 70.5 µM) in test [4]; 3.25 µg/mL (≈ 18.3 µM) in test [5].
On to `O=C(O)c1cn(C2CC2)c2cc(N3CCNCC3)c(F)cc2c1=O` [CIPROFLOXACIN], for which the MIC was found to be 0.01 µg/mL (≈ 0.0302 µM) in test [1], 0.5 µg/mL (≈ 1.51 µM) in test [2], 0.01 µg/mL (≈ 0.0302 µM) in test [3] and 1 µg/mL (≈ 3.02 µM) in test [5].
On to `CC(=O)NC[C@H]1CN(c2ccc(N3CCOCC3)c(F)c2)C(=O)O1` [LINEZOLID], for which the IC50 in test [6] worked out at 465 µg/mL (≈ 1380 µM). The MIC in test [1] was more than 100 µg/mL; in test [8] it was 2 µg/mL (≈ 5.93 µM); in test [3], more than 100 µg/mL; in test [4], more than 100 µg/mL; in test [5] it was 0.03 µg/mL (≈ 0.0889 µM).
In the case of `CN[C@H](CC(C)C)C(=O)N[C@H]1C(=O)N[C@@H](CC(N)=O)C(=O)N[C@H]2C(=O)N[C@H]3C(=O)N[C@H](C(=O)N[C@H](C(=O)O)c4cc(O)cc(O)c4-c4cc3ccc4O)[C@H](O)c3ccc(c(Cl)c3)Oc3cc2cc(c3O[C@@H]2O[C@H](CO)[C@@H](O)[C@H](O)[C@H]2O[C@H]2C[C@](C)(N)[C@H](O)[C@H](C)O2)Oc2ccc(cc2Cl)[C@H]1O` [VANCOMYCIN], the MIC in test [1] is more than 100 µg/mL; in test [2] it was 0.75 µg/mL (≈ 0.518 µM); in test [3] it was more than 100 µg/mL; in test [4] it was more than 100 µg/mL; in test [5], 0.75 µg/mL (≈ 0.518 µM).
